In general, IC50 refers to the midpoint of a concentration-inhibition curve. Read a low IC50 as higher potency. For orientation: inhibition means the drop in the measured response relative to a control, in per cent.

IC50, inhibition and Activity data for 25 molecules are collected here from ChEMBL document CHEMBL1156902, “Evaluation of 3,4-dihydroquinazoline-2(1H)-thiones as inhibitors of alpha-MSH-induced melanin production in melanoma B16 cells” (Bioorg Med Chem, 2010).

Activity calls are given as the source filed them. The rule behind the calls is not given here. Where only a bound is given, the exact number is not on record here.

Data set [1] deals with B16. Briefly: Inhibition of alpha-MSH-induced melanin production in mouse B16 cells after 72 hrs. It is filed as functional, cell-based. The conditions noted are these: B16, 72 h. A digest of the protocol: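 B16 cells were seeded at 2.5 × 10³ per well and held 24 h at 37 °C in 5% CO₂. They were then stimulated with α-MSH for 72 h plus sample (10 nM in methods; 100 nM in results text). Cells were lysed in 1 N NaOH–10% DMSO at 80 °C. Melanin was read at A405 against a synthetic melanin standard, as the mean of 3–5 independent experiments.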

For data set [2], the system named is B16. Kind of data set: Inhibition of alpha-MSH-induced melanin production in mouse B16 cells at 10 uM after 72 hrs. Type of data set: functional. Particulars: B16, 72 h.
Data set [3] deals with B16. Briefly: Inhibition of alpha-MSH-induced melanin production in mouse B16 cells at 100 uM after 72 hrs. It is filed as functional. Particulars: B16, 72 h.
For data set [4], the target named is T1, Tyrosinase (Mus musculus) (UniProt P11344).
T1 sequence (whole entry): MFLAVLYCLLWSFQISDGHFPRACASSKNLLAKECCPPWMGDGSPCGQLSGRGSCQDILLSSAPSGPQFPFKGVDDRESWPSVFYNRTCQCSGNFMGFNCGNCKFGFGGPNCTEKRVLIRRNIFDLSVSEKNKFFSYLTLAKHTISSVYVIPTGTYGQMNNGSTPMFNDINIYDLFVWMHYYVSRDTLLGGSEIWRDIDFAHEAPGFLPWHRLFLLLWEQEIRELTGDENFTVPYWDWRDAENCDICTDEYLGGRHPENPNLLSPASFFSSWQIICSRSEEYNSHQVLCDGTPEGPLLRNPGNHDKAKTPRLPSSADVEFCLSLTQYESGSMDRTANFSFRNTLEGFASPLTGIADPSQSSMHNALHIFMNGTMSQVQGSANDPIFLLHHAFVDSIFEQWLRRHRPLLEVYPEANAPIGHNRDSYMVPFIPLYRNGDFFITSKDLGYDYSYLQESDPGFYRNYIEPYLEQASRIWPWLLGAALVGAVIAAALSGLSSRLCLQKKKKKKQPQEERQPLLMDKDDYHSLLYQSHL
Kind of data set: Inhibition of mouse tyrosinase in 48 hrs alpha-MSH-induced mouse B16 cells by Western blot analysis. It is filed as cell-based. In a few lines: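 B16 cells were stimulated with α-MSH for 48 h plus compound, then lysed in Tris/NaCl/SDS/NP-40 buffer with protease inhibitors at pH 7.4. Equal protein was run on SDS-PAGE, blotted to PVDF and blocked with milk or BSA. Anti-tyrosinase (1:1000) was applied overnight at 4 °C, with GAPDH (1:5000) as internal control. Detection used an HRP secondary and ECL.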
Background: A western blot detects proteins with antibodies after separation by electrophoresis.

Data set [5] has as its system B16. Briefly: Cytotoxicity against mouse B16 cells assessed as viability at 1 to 30 uM after 72 hrs by MTT assay in presence of alphaMSH. Type of data set: cell-based. The conditions noted are these: b16, 72 h. A digest of the protocol: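 B16 cells were exposed to test compound for 72 h with α-MSH (10 nM). They were then given MTT for 2 h, and the formazan was dissolved in 100% DMSO. Viability was read as optical density at 590 nm.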
(Tetrazolium dyes change colour on reduction, which living cells bring about.)

In data set [6] the target is T1, Tyrosinase (Mus musculus). Briefly: Inhibition of mouse tyrosinase in 48 hrs alpha-MSH-induced mouse B16 cells at 0.3 to 10 uM. Type of data set: cell-based.

In turn, `Cc1ccc(CCN2Cc3cc(Cl)ccc3NC2=S)cc1` showed an IC50 in the data set with B16 [1] of 5.5 µM. The inhibition at 10 µM with B16 [2] was above 100%.
The matching figures for `Cc1ccc2c(c1)CN(CCc1ccccc1)C(=S)N2`: 0.8 µM and above 100%.
With `NC(=O)Nc1ccccc1`, the inhibition at 100 µM in the data set on B16 [3] is 0%.
Take `Cc1ccc2c(c1)CN(CCc1ccc(Cl)cc1Cl)C(=S)N2`: the inhibition result in data set [4] was “Dose-dependent effect”. The same molecule yielded a half-maximal inhibitory concentration (IC50) with B16 [1] of 0.5 µM. Besides, in the data set with B16 [5], the Activity result is recorded as “Non-toxic”. Moreover, in data set [6], the inhibition result is “inactive”. This molecule also showed an inhibition at 10 µM with B16 [2] above 100%.
Regarding `Cc1ccc(CCN2Cc3cc(Cl)ccc3NC2=O)cc1`, the IC50 in the data set on B16 [1] is above 10 µM. Further, the inhibition at 10 µM with B16 [2] was 6%.
The corresponding values for `Cc1ccc(CCN2Cc3cc(C)ccc3NC2=S)cc1` are 2.7 µM and above 100%.
Turning to `O=c1cc(CO)occ1O` [KOJIC ACID], in the data set on B16 [1], 70 µM corresponded to half-maximal inhibition (IC50).
`Cc1ccc2c(c1)CN(CCc1cccc3ccccc13)C(=S)N2` returned an IC50 with B16 [1] of 2.4 µM. For the same molecule, the inhibition at 10 µM in the data set on B16 [2] was above 100%.
Take `Cc1cccc2c1CN(CCc1ccccc1)C(=O)N2`: the concentration for half-maximal inhibition (IC50) in the data set on B16 [1] is 9.8 µM. In the data set with B16 [2], the inhibition at 10 µM is 18%.
`S=C1Nc2ccc(Cl)cc2CN1CCc1ccc(Cl)cc1`: the IC50 in the data set with B16 [1] worked out at 1.6 µM. In the data set with B16 [2], the inhibition at 10 µM was above 100%.
The corresponding values for `Cc1ccc2c(c1)CN(CCc1ccc(C(C)C)cc1)C(=O)N2` are above 10 µM and 6%.
For the molecule `Cc1ccc2c(c1)CN(CCc1ccc(Cl)cc1)C(=O)N2`, the IC50 in the data set with B16 [1] was above 10 µM. For the same molecule, the inhibition at 10 µM in the data set with B16 [2] was 15%.
The matching figures for `S=C1Nc2ccc(Cl)cc2CN1CCc1ccccc1`: 2.8 µM and above 100%.
Molecule `Cc1ccc2c(c1)NC(=O)N(CCc1ccccc1)C2` gave an IC50 with B16 [1] above 10 µM. The molecule further gave an inhibition at 10 µM with B16 [2] of 24%.
`Cc1ccc2c(c1)CN(CCc1ccc(C(C)C)cc1)C(=S)N2`: the IC50 in the data set on B16 [1] is 0.5 µM. Further, the inhibition at 10 µM in the data set with B16 [2] is above 100%.
`OC[C@H]1O[C@@H](Oc2ccc(O)cc2)[C@H](O)[C@@H](O)[C@@H]1O` [ARBUTIN]: the IC50 in the data set on B16 [1] worked out at 180 µM.
Molecule `Cc1ccc2c(c1)CN(CCc1ccccc1)C(=O)N2` came in with an IC50 in the data set on B16 [1] above 10 µM. This molecule also showed an inhibition at 10 µM in the data set with B16 [2] of 16%.
The matching figures for `Cc1ccc(CCN2Cc3cc(C)ccc3NC2=O)cc1`: above 10 µM and 10%.
The matching figures for `Cc1ccc2c(c1)CN(CCc1ccc(Cl)cc1)C(=S)N2`: 4.3 µM and above 100%.
In the case of `Cc1ccc2c(c1)CN(CCc1cccc3ccccc13)C(=O)N2`, in the data set on B16 [1], the IC50 was above 10 µM. Also, in the data set on B16 [2], testing at 10 µM gave an inhibition of 5%.
The matching figures for `Cc1cccc2c1CN(CCc1ccccc1)C(=S)N2`: 1.1 µM and above 100%.
The matching figures for `Cc1ccc2c(c1)CN(CCc1ccc(Cl)cc1Cl)C(=O)N2`: above 10 µM and 11%.
The matching figures for `O=C1Nc2ccc(Cl)cc2CN1CCc1ccccc1`: above 10 µM and 18%.
In the data set on B16 [1], `O=C1Nc2ccc(Cl)cc2CN1CCc1ccc(Cl)cc1` showed an IC50 above 10 µM. In the data set with B16 [2], this molecule gave an inhibition at 10 µM of 7%.
On to `Cc1ccc2c(c1)NC(=S)N(CCc1ccccc1)C2`, for which the IC50 in the data set on B16 [1] amounted to 0.8 µM. In the data set on B16 [2], the inhibition at 10 µM is above 100%.
